Laboratory results: ChEMBL document CHEMBL1157746, “Function-oriented synthesis of simplified caprazamycins: discovery of oxazolidine-containing uridine derivatives as antibacterial agents against drug-resistant bacteria” (J Med Chem, 2010)
In brackets after ≈: the same amount, converted by molar mass.

Columns and labels:
Enterococcus faecalis [1] = assay: Antibacterial activity against Enterococcus faecalis ATCC 29212 after 20 hrs by two fold microdilution broth method; format: functional; details: ATCC 29212, 20 h
In short: (§1)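 NCCLS-recommended broth microdilution in cation-adjusted Mueller-Hinton broth; serial 2-fold compound dilutions; each well inoculated with 5×10⁴ CFU in 0.1 mL; incubated 35 °C for 20 h, then MIC (μg/mL) scored.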

Staphylococcus aureus [2] = assay: Antibacterial activity against methicillin-sensitive Staphylococcus aureus ATCC 29213 after 20 hrs by two fold microdilution broth method; format: functional; details: ATCC 29213, 20 h; in short: as §1
Enterococcus faecium [3] = assay: Antibacterial activity against vancomycin-resistant Enterococcus faecium SR-7917 clinical isolate after 20 hrs by two fold microdilution broth method; format: functional; details: SR7917, 20 h
In short: (§2)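 NCCLS broth microdilution in cation-adjusted Mueller-Hinton broth. Serial 2-fold compound dilutions, inoculum 5×10⁴ CFU per well in 0.1 mL. Plates incubated at 35 °C for 20 h, then MIC (μg/mL) scored. Strains are clinical isolates from Japanese hospitals: MRSA SR3637, VanA E. faecalis SR7914, VanA E. faecium SR7917.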

Staphylococcus aureus [4] = assay: Antibacterial activity against methicillin-resistant Staphylococcus aureus SR-3637 clinical isolate after 20 hrs by two fold microdilution broth method; format: functional; details: SR3637, 20 h; in short: as §2
Enterococcus faecalis [5] = assay: Antibacterial activity against vancomycin-resistant Enterococcus faecalis SR-7914 clinical isolate after 20 hrs by two fold microdilution broth method; format: functional; details: SR7914, 20 h; in short: as §2
[6] = molecular target: T1, Phospho-N-acetylmuramoyl-pentapeptide-transferase (Bacillus subtilis (strain 168), UniProt Q03521); assay: Inhibition of Bacillus subtilis MraY after 30 mins using UDP-MurNAc-pentapeptide as substrate
T1 sequence (Q03521 whole entry): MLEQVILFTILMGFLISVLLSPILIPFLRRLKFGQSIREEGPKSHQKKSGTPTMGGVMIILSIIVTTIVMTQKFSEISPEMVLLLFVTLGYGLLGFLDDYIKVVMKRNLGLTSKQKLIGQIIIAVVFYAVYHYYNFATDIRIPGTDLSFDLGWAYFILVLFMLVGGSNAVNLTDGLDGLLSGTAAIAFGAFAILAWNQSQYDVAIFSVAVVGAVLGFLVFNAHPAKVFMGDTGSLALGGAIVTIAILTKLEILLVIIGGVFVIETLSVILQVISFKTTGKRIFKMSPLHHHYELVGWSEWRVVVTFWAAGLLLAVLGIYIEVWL

Enterococcus faecium [7] = assay: Antibacterial activity against Enterococcus faecium ATCC 19434 after 20 hrs by two fold microdilution broth method; format: functional; details: ATCC 19434, 20 h; in short: as §1

Structure (SMILES)	MIC (Enterococcus faecalis [1]) [µg/mL]	MIC (Staphylococcus aureus [2]) [µg/mL]	MIC (Enterococcus faecium [3]) [µg/mL]	MIC (Staphylococcus aureus [4]) [µg/mL]	MIC (Enterococcus faecalis [5]) [µg/mL]	IC50 [6] [µM]	MIC (Enterococcus faecium [7]) [µg/mL]
CCCCCCCCc1ccc(NC(=O)[C@@H](N)[C@H](O[C@@H]2O[C@H](CN)[C@@H](O)[C@H]2O)[C@H]2O[C@@H](n3ccc(=O)[nH]c3=O)[C@H](O)[C@@H]2O)cc1.O=C(O)C(F)(F)F	16	64	32	64	64	46	32
CCCCCCCCCCCCNC(=O)[C@@H](N)[C@H](O[C@@H]1O[C@H](CN)[C@@H](O)[C@H]1O)[C@H]1O[C@@H](n2ccc(=O)[nH]c2=O)[C@H](O)[C@@H]1O.O=C(O)C(F)(F)F	16	64	16	64	32	18	16
CCCCCCCCCCCC(=O)N[C@H](C(=O)O)[C@H](O[C@@H]1O[C@H](CN)[C@@H](O)[C@H]1O)[C@H]1O[C@@H](n2ccc(=O)[nH]c2=O)[C@H](O)[C@@H]1O.O=C(O)C(F)(F)F	> 64	> 64	> 64	> 64	> 64	63	> 64
CCCCCCCCc1ccc(C(=O)N[C@H](C(=O)O)[C@H](O[C@@H]2O[C@H](CN)[C@@H](O)[C@H]2O)[C@H]2O[C@@H](n3ccc(=O)[nH]c3=O)[C@H](O)[C@@H]2O)cc1.O=C(O)C(F)(F)F	64	> 64	> 64	> 64	> 64	256	> 64
CCCCCCCCCCCCNC(=O)N[C@H](C(=O)O)[C@H](O[C@@H]1O[C@H](CN)[C@@H](O)[C@H]1O)[C@H]1O[C@@H](n2ccc(=O)[nH]c2=O)[C@H](O)[C@@H]1O.O=C(O)C(F)(F)F	64	> 64	> 64	> 64	64	36	> 64
CCCCCCCCc1ccc(NC(=O)N[C@H](C(=O)O)[C@H](O[C@@H]2O[C@H](CN)[C@@H](O)[C@H]2O)[C@@H]2O[C@@H](n3ccc(=O)[nH]c3=O)[C@H](O)[C@@H]2O)cc1.O=C(O)C(F)(F)F	64	> 64	> 64	> 64	64	75	> 64
CCCCCCCCCCCCCCCC(=O)N1[C@H](C(=O)O)[C@@H]([C@H]2O[C@@H](n3ccc(=O)[nH]c3=O)[C@H](O)[C@@H]2O)O[C@@H]1CN	> 64	> 64	> 64	> 64	> 64	740	> 64
CCCCCCCCCCCCCCCC(=O)N1[C@H](C(=O)O)[C@@H]([C@H]2O[C@@H](n3ccc(=O)[nH]c3=O)[C@H](O)[C@@H]2O)O[C@@H]1CCN	> 64	> 64	> 64	> 64	> 64	451	> 64
CCCCCCCCCCCCCCCC(=O)N1[C@H](C(=O)O)[C@@H]([C@H]2O[C@@H](n3ccc(=O)[nH]c3=O)[C@H](O)[C@@H]2O)O[C@@H]1CCCN	> 64	> 64	> 64	> 64	> 64	360	> 64
CCCCCCCCCCCCCCCC(=O)N1[C@H](C(=O)OC)[C@@H]([C@H]2O[C@@H](n3ccc(=O)[nH]c3=O)[C@H](O)[C@@H]2O)O[C@@H]1CN.Cl	32	> 64	16	13	64	980	32
CCCCCCCCCCCCCCCC(=O)N1[C@H](C(=O)OC)[C@@H]([C@H]2O[C@@H](n3ccc(=O)[nH]c3=O)[C@H](O)[C@@H]2O)O[C@@H]1CCN.Cl	8	8	8	8	16	920	4
CCCCCCCCCCCCCCCC(=O)N1[C@H](C(=O)OC)[C@@H]([C@H]2O[C@@H](n3ccc(=O)[nH]c3=O)[C@H](O)[C@@H]2O)O[C@@H]1CCCN.Cl	8	8	4	8	16	1200	8
CCCCCCCCCCCCCCCC(=O)N1[C@H](C(=O)OC(C)(C)C)[C@@H]([C@H]2O[C@@H](n3ccc(=O)[nH]c3=O)[C@H](O)[C@@H]2O)O[C@@H]1CN	4 (≈ 6.13 µM)	8 (≈ 12.3 µM)	4 (≈ 6.13 µM)	16 (≈ 24.5 µM)	2 (≈ 3.06 µM)		4 (≈ 6.13 µM)
CCCCCCCCCCCCCCCC(=O)N1[C@H](C(=O)OC(C)(C)C)[C@@H]([C@H]2O[C@@H](n3ccc(=O)[nH]c3=O)[C@H](O)[C@@H]2O)O[C@@H]1CCN	2 (≈ 3 µM)	8 (≈ 12 µM)	8 (≈ 12 µM)	16 (≈ 24 µM)	2 (≈ 3 µM)		2 (≈ 3 µM)
CCCCCCCCCCCCCCCCNC(=O)[C@@H]1[C@@H]([C@H]2O[C@@H](n3ccc(=O)[nH]c3=O)[C@H](O)[C@@H]2O)O[C@H](CN)N1C(C)=O.Cl	32	16	16	32	16		16
CCCCCCCCCCCCCCCCNC(=O)[C@@H]1[C@@H]([C@H]2O[C@@H](n3ccc(=O)[nH]c3=O)[C@H](O)[C@@H]2O)O[C@H](CCN)N1C(C)=O.Cl	16	16	16	16	16		16
CCCCCCCCCCCCCCCCNC(=O)[C@@H]1[C@@H]([C@H]2O[C@@H](n3ccc(=O)[nH]c3=O)[C@H](O)[C@@H]2O)O[C@H](CCCN)N1C(C)=O.Cl	16	16	16	32	16		16
CCCCCCCCCCCCCCCC(=O)N1[C@H](C(=O)OC)[C@@H]([C@H]2O[C@@H](n3ccc(=O)[nH]c3=O)[C@H](O)[C@@H]2O)O[C@@H]1CCN=[N+]=[N-]	16 (≈ 24.6 µM)	> 64	64 (≈ 98.3 µM)	> 64	> 64		64 (≈ 98.3 µM)
CCCCCCCCCCCCCCCC(=O)N1[C@H](C(=O)OC)[C@@H]([C@H]2O[C@@H](n3ccc(=O)[nH]c3=O)[C@H](O)[C@@H]2O)O[C@@H]1CCCN=[N+]=[N-]	32 (≈ 48.1 µM)	> 64	64 (≈ 96.3 µM)	> 64	> 64		> 64
CCCCCCCCCCCCCCCC(=O)O[C@H]1CN[C@@H]([C@H](O[C@@H]2O[C@H](CN)[C@@H](O)[C@H]2O)[C@H]2O[C@@H](n3ccc(=O)[nH]c3=O)[C@H](O)[C@@H]2O)C(=O)N(C)[C@@H]1C(=O)O [DESMETHYLPALMITOYLCAPRAZOL]	0.5 (≈ 0.625 µM)	0.5 (≈ 0.625 µM)	1 (≈ 1.25 µM)	0.5 (≈ 0.625 µM)	2 (≈ 2.5 µM)		1 (≈ 1.25 µM)
CN[C@H](CC(C)C)C(=O)N[C@H]1C(=O)N[C@@H](CC(N)=O)C(=O)N[C@H]2C(=O)N[C@H]3C(=O)N[C@H](C(=O)N[C@H](C(=O)O)c4cc(O)cc(O)c4-c4cc3ccc4O)[C@H](O)c3ccc(c(Cl)c3)Oc3cc2cc(c3O[C@@H]2O[C@H](CO)[C@@H](O)[C@H](O)[C@H]2O[C@H]2C[C@](C)(N)[C@H](O)[C@H](C)O2)Oc2ccc(cc2Cl)[C@H]1O [VANCOMYCIN]	1 (≈ 0.69 µM)		> 64		> 64		> 64
